Assay [1] deals with Influenza B virus. Put plainly: microbe, parasite or virus in culture. The conditions noted are these: B/New York/22/2008, MDCK, 72 h.
Assay [2] concerns Influenza A virus. Put plainly: Antiviral activity against adamantane-resistant zanamivir-,oseltamivir-susceptible Influenza A virus (A/New Hampshire/01/2009(H3N2)) harboring M2 S31N mutant infected in MDCK cells assessed as inhibition of viral replication after 3 days by microscopic analysis using crystal violet stain. The class given is functional, organism-based. The essentials: (§1)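 Confluent MDCK-ATCC monolayers infected with virus diluted to give 15–45 plaques/well. Adsorption 1 h at 37°C without drug, then washed. Overlaid with 0.8% agarose in MEM containing drug plus TPCK-trypsin: 3 μg/ml for seasonal viruses, 2 μg/ml for 2009 A(H1N1). Incubated 3 days at 37°C, 5% CO2. Ethanol-fixed, crystal violet-stained, plaques counted. EC50 by curve fit; duplicates on three occasions, mean ± SD.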

Assay [3] concerns Influenza A virus. The experiment in a line: Antiviral activity against Influenza A virus (A/Washington/29/2009(H1N1)) harboring neuraminidase H275Y mutant infected in MDCK cells from Mill Hill assessed as log reduction in viral titer at 1.6 uM after 24 hrs by immunofluorescent assay. The class given is functional. The method, boiled down: (§2)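 Yield reduction in MDCK-ATCC or MDCK-Mill Hill cells infected at MOI ∼0.01. Adsorption 1 h at 4°C, washed, then DMEM with 2 μg/ml TPCK-trypsin and drug. At 24 h, supernatants were titrated by immunofluorescent focus assay on MDCK cells with anti-NP monoclonals and FITC secondary. Titres as log10 FFU per 100 μl; detection limit <10 FFU. Quadruplicate, mean ± SD.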

Assay [4] relates to Influenza A virus. The experiment in a line: Antiviral activity against 0.001 MOI adamantane-resistant zanamivir-,oseltamivir-susceptible Influenza A virus (A/pdm/Mexico/4604/2009(H1N1)) harboring M2 V28I, S31N mutant infected in MDCK cells assessed as determination of viral titer in cell culture at 1.6 uM after 24 hrs by immunofluorescence assay. In kind it is functional, organism-based. The conditions noted are these: Influenza A virus (A/Mexico/4604/2009(H1N1)). The essentials: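 Focus inhibition assay: confluent MDCK monolayers infected at MOI ∼0.001–0.1. Adsorption 1 h at 4°C, washed twice, then DMEM with 2 μg/ml TPCK-trypsin and drug for 24 h at 37°C. Cells fixed in methanol/acetic acid at −20°C, immunostained with anti-NP monoclonals and FITC secondary, and foci counted. Supernatants also titrated by focus assay. Quadruplicate on two occasions.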

Assay [5] relates to Influenza A virus. Put plainly: Antiviral activity against adamantane-resistant zanamivir-,oseltamivir-susceptible Influenza A virus (A/pdm/New York/18/2009 (H1N1)) harboring M2 V28I, S31N mutant infected in MDCK cells assessed as inhibition of viral replication after 3 days by microscopic analysis using crystal violet stain. The class given is functional, organism-based, Influenza A virus (A/New York/18/2009(H1N1)). The method, boiled down: (§3)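 Plaque reduction on confluent MDCK-ATCC monolayers: pretitrated virus (15–45 plaques per well) adsorbed 1 h at 37°C without drug, then washed with PBS. Agarose overlay (0.8%, in MEM) with drug added, 3 days at 37°C. Cells fixed with 70% ethanol, stained with crystal violet, plaques counted. EC50 from curve fitting, averaged over three separate experiments in duplicate, ± SD.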

The subject of assay [6] is Influenza A virus. Put plainly: Antiviral activity against Influenza A virus (A/Illinois/10/2009(H1N1)) harboring neuraminidase H275Y mutant infected in MDCK cells from Mill Hill assessed as log reduction in viral titer at 1.6 uM after 24 hrs by immunofluorescent assay. The class given is functional. The essentials: as §2
Assay [7] concerns Influenza A virus. The experiment in a line: microbe, parasite or virus in culture. To be noted: (A/Wuhan/395/1995-like (H3N2)), MDCK, 72 h.
For assay [8], the system named is Influenza A virus. Put plainly: Antiviral activity against adamantane-resistant zanamivir-,oseltamivir-susceptible Influenza A virus (A/Washington/01/2007(H3N2)) harboring M2 S31N mutant infected in MDCK cells assessed as inhibition of viral replication after 3 days by microscopic analysis using crystal violet stain. In kind it is functional, organism-based. The essentials: as §1

Assay [9] has as its system Influenza A virus. Put plainly: Antiviral activity against adamantane-susceptible zanamivir-, oseltamivir-resistant Influenza A virus (A/Brazil/1633/2008(H1N1)) harboring neuraminidase Q136K mutant infected in MDCK cells assessed as inhibition of viral replication after 3 days by microscopic analysis using crystal violet stain. The class given is functional, organism-based.

The test system of assay [10] is Influenza A virus. Put plainly: Antiviral activity against adamantane-, zanamivir-susceptible oseltamivir-resistant Influenza A virus (A/Florida/21/2008(H1N1)) harboring neuraminidase H274Y mutant infected in MDCK cells assessed as inhibition of viral replication after 3 days by microscopic analysis using crystal violet stain. In kind it is functional, organism-based. The method, boiled down:
(§4)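 MDCK-ATCC confluent monolayers infected with pretitrated virus (15–45 plaques per well), 1 h adsorption at 37°C, 5% CO2, without drug. Inoculum removed, PBS wash, then 0.8% agarose overlay in MEM with drug and 3 μg/ml TPCK-trypsin. 3 days at 37°C, ethanol fixation, crystal violet stain, plaques counted. EC50 by curve fit, mean of three experiments in duplicate ± SD.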

For assay [11], the system named is Influenza A virus. The experiment in a line: Antiviral activity against Influenza A virus (A/Illinois/10/2009(H1N1)) harboring neuraminidase H275Y mutant infected in MDCK cells from Mill Hill assessed as inhibition of viral replication after 3 days by microscopic analysis using crystal violet stain. The class given is functional.
The test system of assay [12] is Influenza A virus. The experiment in a line: Antiviral activity against adamantane-, zanamivir-susceptible oseltamivir-resistant Influenza A virus (A/North Carolina/02/ 2009(H1N1)) harboring M2 S31N mutant infected in MDCK cells assessed as inhibition of viral replication after 3 days by microscopic analysis using crystal violet stain. The class given is functional, organism-based. The essentials:
as §1

Assay [13] deals with Influenza A virus. Put plainly: Antiviral activity against oseltamivir-susceptible zanamivir-, adamantane-resistant Influenza A virus (A/Texas/12/2007 (clone)(H3N2)) harboring neuraminidase E119V mutant and harboring M2 S31N mutant infected in MDCK cells assessed as inhibition of viral replication after 3 days by microscopic analysis using crystal violet stain. In kind it is functional, organism-based, Influenza A virus (A/Texas/12/2007(H3N2)). The essentials:
as §4

Assay [14] deals with Influenza B virus. Put plainly: Antiviral activity against oseltamivir-susceptible zanamivir-, adamantane-resistant Influenza B virus (B/Rochester/01/2001) harboring neuraminidase D198N mutant infected in MDCK cells assessed as inhibition of viral replication after 3 days by microscopic analysis using crystal violet stain. The class given is functional, organism-based.
Assay [15] deals with Influenza A virus. Put plainly: Antiviral activity against adamantane-resistant zanamivir-,oseltamivir-susceptible Influenza A virus (A/New York/34/2008(H1N1)) harboring M2 L26I mutant infected in MDCK cells assessed as inhibition of viral replication after 3 days by microscopic analysis using crystal violet stain. In kind it is functional, organism-based. The essentials: as §1

The subject of assay [16] is Influenza A virus. The experiment in a line: Antiviral activity against adamantane-resistant zanamivir-,oseltamivir-susceptible Influenza A virus (A/pdm/California/07/2009 (H1N1)) harboring M2 V28I, S31N mutant infected in MDCK cells assessed as inhibition of viral replication after 3 days by microscopic analysis using crystal violet stain. In kind it is functional, organism-based, A/California/07/2009(H1N1). The essentials: as §3

Assay [17] concerns Influenza A virus. Put plainly: Antiviral activity against adamantane-, zanamivir-susceptible oseltamivir-resistant Influenza A virus (A/Georgia/20/2006(H1N1)) harboring neuraminidase H274Y mutant infected in MDCK cells assessed as inhibition of viral replication after 3 days by microscopic analysis using crystal violet stain. In kind it is functional, organism-based. The method, boiled down:
as §1

Assay [18] relates to Influenza A virus. Put plainly: Antiviral activity against Influenza A virus (A/Washington/29/2009(H1N1)) harboring neuraminidase H275Y mutant infected in MDCK cells from ATCC assessed as inhibition of viral replication after 3 days by microscopic analysis using crystal violet stain. In kind it is functional. The method, boiled down: as §1
The test system of assay [19] is Influenza A virus. Put plainly: Antiviral activity against Influenza A virus (A/Illinois/10/2009(H1N1)) harboring neuraminidase H275Y mutant infected in MDCK cells from ATCC assessed as inhibition of viral replication after 3 days by microscopic analysis using crystal violet stain. In kind it is functional. The essentials: as §1

pEC50: −log10 of the molar value. Activity calls are given as the source filed them. The rule behind the calls is not given here.

A word on the pEC50: it is −log10 of the EC50, conventionally taken in molar units. As for `NC(=O)c1nc(F)cnc1O` [FAVIPIRAVIR], the pEC50 in the assay on Influenza B virus [1] is 5.28; with Influenza A virus [2], 5.39; in the assay with Influenza A virus [5], 6.05; in the assay on Influenza A virus [7], 5.22; with Influenza A virus [8], 5.35; with Influenza A virus [9] it was 6.08. The pEC50 in the assay on Influenza A virus [10] is 5.80; in the assay on Influenza A virus [12], 5.30; with Influenza A virus [13] it was 5.28; in the assay with Influenza B virus [14], 5.76; in the assay on Influenza A virus [15], 6.72; in the assay with Influenza A virus [16], 5.85. Moreover, in the assay on Influenza A virus [17], the pEC50 is 5.59. For the same compound, the log10FFU is reported as 5.4 with Influenza A virus [3]; 4.5 with Influenza A virus [6]; 5.03 with Influenza A virus [11]; 0.78 with Influenza A virus [18]; 4.21 in the assay with Influenza A virus [19]. In the assay with Influenza A virus [4], the outcome was Active.

For the origin of these results see ChEMBL document CHEMBL1671691 (Antimicrob Agents Chemother, 2010).
